The text below walks through data of ChEMBL document CHEMBL1177885, “Synthesis and biological activity of 2-(trifluoromethyl)-1H-benzimidazole derivatives against some protozoa and Trichinella spiralis” (Eur J Med Chem, 2010).

Calls of active or inactive are those of the source. No cut-off for these calls is given here.

One assay concerns Giardia intestinalis. Put plainly: Antiprotozoal activity against Giardia intestinalis IMSS:0989:1 after 48 hrs. The format is functional, organism-based. Particulars: Giardia duodenalis, IMSS:0989:1, 48 h. The method in brief:
(§1)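 Trophozoites were grown in modified TYI-S-33 with 10% calf serum, with bovine bile added for Giardia. 5 × 10⁴ trophozoites (Giardia, Trichomonas) or 6 × 10³ (Entamoeba) were exposed to increasing concentrations for 48 h at 37 °C, with DMSO as negative control. Cells were washed, regrown 48 h drug-free, and counted. IC50 was by Probit analysis, in triplicate, repeated at least twice.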

The next assay concerns Entamoeba histolytica. Put plainly: Antiprotozoal activity against Entamoeba histolytica HM-1:IMSS after 48 hrs. The format is functional, organism-based. The method in brief: as §1
The subject of another assay is Trichomonas vaginalis. Put plainly: Antiprotozoal activity against Trichomonas vaginalis G3 after 48 hrs. The following applies: G3, 48 h. It counts as functional, organism-based. The method in brief: as §1
The next assay concerns Leishmania mexicana. Description: Antileishmanial activity against Leishmania mexicana MHOM/MX92/UAY68 after 48 hrs. It counts as functional, organism-based. The following applies: MHOM/MX92/UAY68, 48 h. The gist of the method: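 Promastigotes at 2 × 10⁴/mL in RPMI 1640 with 10% FBS, 26 °C, were exposed to 0.1, 0.5, 1.5, 10 and 20 (final) of compound, with DMSO as negative control. Each concentration was run in triplicate. Parasites were fixed in 0.14 M NaCl/3.7% formaldehyde and counted in a Neubauer chamber.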

Assay [1] deals with Trichinella spiralis. Put plainly: Antitrichinellosis activity against Trichinella spiralis ML assessed as reduction of parasites viability at 0.18 uM after 3 days by MTT assay. The format is functional. The gist of the method:
(§2)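 1000 muscle larvae per well in RPMI 1640 were exposed to 0.18, 0.37 or 1.80 compound for 3 days at 37 °C in humid 5% CO2, with medium and compound renewed daily. Viability was read by MTT colorimetry as percent reduction of metabolic activity.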

For assay [2], the system named is Trichinella spiralis. Description: Antitrichinellosis activity against Trichinella spiralis ML assessed as reduction of parasites viability at 0 37 uM after 3 days by MTT assay. It counts as functional. The method in brief:
as §2

Assay [3] deals with Trichinella spiralis. Put plainly: Antitrichinellosis activity against Trichinella spiralis ML assessed as reduction of parasites viability at 1.8 uM after 3 days by MTT assay. It counts as functional. The gist of the method: as §2
Assay [4] relates to Trichinella spiralis. Description: Antitrichinellosis activity against adult phase of Trichinella spiralis ML infected in mouse assessed as reduction of parasites level at 75 mg/kg administered 3 days after postinfection measured after 6 days relative to control. It counts as functional. Details: scale not given: the % may be the effect or the level left. The method in brief: (§3)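 Groups of six mice were infected with 800 muscle larvae and given a single dose on day 3 post-infection. Mice were killed on day 6 post-infection and intestinal adults recovered. Read-out was percent adult load reduction.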

For assay [5], the system named is Trichinella spiralis. Put plainly: Antitrichinellosis activity against muscle larvae pahse of Trichinella spiralis ML larvae infected in mouse assessed as reduction of parasites level at 75 mg/kg administered for 7 consecutive days from day 28 postinfection measured on day 7 relative to control. It counts as functional. Details: scale not given: the % may be the effect or the level left. The method in brief: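 Groups of 10 mice were infected with 800 muscle larvae and treated at 75 mg/Kg from day 28 post-infection for 7 consecutive days. Mice were killed 7 days after treatment and muscle larvae recovered. Read-out was percent larval load reduction.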

Assay [6] deals with Trichinella spiralis. Description: Antitrichinellosis activity against adult phase of Trichinella spiralis ML infected in mouse assessed as reduction of parasites level at 50 mg/kg administered 3 days after postinfection measured after 6 days relative to control. The format is functional. Details: scale not given: the % may be the effect or the level left. The method in brief:
as §3

For `Cn1c(C(F)(F)F)nc2cc(Oc3cccc(Cl)c3Cl)ccc21`, the IC50 in the assay with Giardia intestinalis was 30 nM; in the assay on Entamoeba histolytica, 9 nM; in the assay with Trichomonas vaginalis, 16 nM; with Leishmania mexicana it was 24000 nM. Besides, the Activity was 54% in the assay with Trichinella spiralis [1]; 62% in the assay on Trichinella spiralis [2]; 80% in the assay with Trichinella spiralis [3]; 58% in the assay on Trichinella spiralis [4]; 46% in the assay with Trichinella spiralis [5].

Consider `FC(F)(F)c1nc2cc(Oc3cccc(Cl)c3Cl)ccc2[nH]1`, for which the half-maximal inhibitory concentration (IC50) in the assay on Giardia intestinalis was determined as 54 nM; in the assay on Entamoeba histolytica, 18 nM; in the assay with Trichomonas vaginalis, 535 nM. The Activity came out at 20% in the assay on Trichinella spiralis [1], 24% in the assay on Trichinella spiralis [2] and 29% in the assay on Trichinella spiralis [3].

On to `FC(F)(F)c1nc2cc(Cl)c(Cl)cc2[nH]1`, for which the figures for the 50% inhibitory concentration (IC50) in the assay with Trichomonas vaginalis and with Leishmania mexicana were 235 nM and 20800 nM, respectively. Moreover, in the assay on Trichinella spiralis [3], the Activity is 19%.

In the assay with Trichomonas vaginalis, `Cn1c(C(F)(F)F)nc2cc(Cl)ccc21` returned an IC50 of 238 nM. The Activity with Trichinella spiralis [3] came to 39%.

On to `FC(F)(F)c1nc2cc(Oc3cccc4ccccc34)c(Cl)cc2[nH]1`, for which the half-maximal inhibitory concentration (IC50) in the assay with Giardia intestinalis came to 5 nM; in the assay with Entamoeba histolytica, 19 nM; with Trichomonas vaginalis, 86 nM; in the assay on Leishmania mexicana, 13800 nM. For the same molecule, the Activity is recorded as 43% in the assay on Trichinella spiralis [1]; 50% in the assay on Trichinella spiralis [2]; 65% with Trichinella spiralis [3]; 69% with Trichinella spiralis [6]; 80% with Trichinella spiralis [4]; 40% in the assay on Trichinella spiralis [5].

Take `Cn1c(C(F)(F)F)nc2ccc(Oc3cccc(Cl)c3Cl)cc21`: the half-inhibitory concentration (IC50) with Giardia intestinalis turned out to be 63 nM; in the assay with Entamoeba histolytica, 19 nM; with Trichomonas vaginalis it was 110 nM; in the assay with Leishmania mexicana it was 4100 nM. The Activity was 44% in the assay on Trichinella spiralis [1], 48% in the assay with Trichinella spiralis [2] and 67% in the assay on Trichinella spiralis [3].

Regarding `N=C(N)c1ccc(OCCCCCOc2ccc(C(=N)N)cc2)cc1` [PENTAMIDINE], the IC50 with Leishmania mexicana amounted to 2420 nM.

`CSc1nc2cc(Oc3cccc4ccccc34)c(Cl)cc2[nH]1`: the Activity was 28% in the assay with Trichinella spiralis [6] and 24% in the assay on Trichinella spiralis [5].

For `CCCSc1ccc2[nH]c(NC(=O)OC)nc2c1` [ALBENDAZOLE], the Activity was 58.6% in the assay with Trichinella spiralis [1]; 61.9% in the assay with Trichinella spiralis [2]; 67% with Trichinella spiralis [3]; 62% in the assay with Trichinella spiralis [6]; 73% with Trichinella spiralis [4]; 63% in the assay with Trichinella spiralis [5].

Turning to `Cn1c(C(F)(F)F)nc2cc(Cl)c(Oc3cccc4ccccc34)cc21`, the IC50 with Giardia intestinalis was 12 nM; with Entamoeba histolytica it was 17 nM; in the assay with Trichomonas vaginalis, 451 nM; with Leishmania mexicana, 50100 nM. For the same molecule, the Activity came to 6% in the assay with Trichinella spiralis [1], 14% in the assay with Trichinella spiralis [2] and 18% with Trichinella spiralis [3].

With `Cn1c(C(F)(F)F)nc2cc(Oc3cccc4ccccc34)c(Cl)cc21`, the IC50 with Giardia intestinalis came out at 23 nM; with Entamoeba histolytica it was 38 nM; in the assay on Trichomonas vaginalis it was 970 nM; in the assay on Leishmania mexicana it was 65200 nM. The Activity was found to be 15% in the assay with Trichinella spiralis [1]; 29% in the assay with Trichinella spiralis [2]; 63% in the assay with Trichinella spiralis [3]; 36% with Trichinella spiralis [4]; 64% with Trichinella spiralis [5]. Moreover, in the assay on Trichinella spiralis [6], the result was inactive.

Turning to `FC(F)(F)c1nc2cc(Oc3cccc(Cl)c3Cl)c(Cl)cc2[nH]1`, the IC50 in the assay on Giardia intestinalis turned out to be 31 nM; with Entamoeba histolytica, 20 nM.

As for `CSc1nc2cc(Cl)c(Oc3cccc(Cl)c3Cl)cc2[nH]1` [TRICLABENDAZOLE], the Activity in the assay on Trichinella spiralis [6] worked out at 41%; in the assay with Trichinella spiralis [4], 7%; in the assay on Trichinella spiralis [5] it was 25%.

`Cc1ncc([N+](=O)[O-])n1CCO` [METRONIDAZOLE] displayed an IC50 in the assay on Trichomonas vaginalis of 216 nM.

By IC50 is commonly meant the concentration needed to halve the response being measured.
